Measured values: ChEMBL document CHEMBL1806410, “Design and synthesis of pyridine-substituted itraconazole analogues with improved antifungal activities, water solubility and bioavailability” (Bioorg Med Chem Lett, 2011)
≈ marks a conversion by molar mass, not a printed value.

Tests used:
[1] = Oral bioavailability in rat at 10 mg/kg, administered as single dose; assay type: ADME, organism-based; details: in vivo
Procedure, shortened: (§1)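 Rats received a single dose of compound, either oral (10 mg/kg) or intravenous (10, 5 or 2.5 mg/kg). Plasma levels were followed, and the reported parameters were Cmax, Tmax, AUC0–t, half-life, clearance and bioavailability (F).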

[2] = Solubility of the compound in water at pH 1.2; assay type: physicochemical; details: water, read-out: solubility
[3] = AUC (0 to t) in rat at 10 mg/kg, po administered as single dose; assay type: ADME, organism-based; set-up: dose 10 mg/kg, route oral; details: plasma; procedure, shortened: as §1
Candida parapsilosis [4] = experiment: Antifungal activity against Candida parapsilosis JLC 30275 by broth microdilution method; assay type: functional; details: Lodderomyces parapsilosis
Procedure, shortened: (§2)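 MICs were determined by broth microdilution following NCCLS guidelines (M38-P for filamentous fungi). The panel covered four yeast species and two Aspergillus species, with two strains per species. Itraconazole served as positive control.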

Cryptococcus neoformans [5] = experiment: Antifungal activity against Cryptococcus neoformans JLC 50123 by broth microdilution method; assay type: functional; procedure, shortened: as §2
Cryptococcus neoformans [6] = experiment: Antifungal activity against Cryptococcus neoformans JLC 50122 by broth microdilution method; assay type: functional; procedure, shortened: as §2
[7] = Tmax in rat at 10 mg/kg, po administered as single dose; assay type: ADME, organism-based; set-up: dose 10 mg/kg, route oral; details: in vivo; procedure, shortened: as §1
Candida albicans [8] = experiment: Antifungal activity against Candida albicans JLC 30364 by broth microdilution method; assay type: functional; procedure, shortened: as §2
[9] = AUC (0 to t) in rat at 10 mg/kg, iv administered as single dose; assay type: ADME, organism-based; set-up: dose 10 mg/kg, route intravenous; details: plasma; procedure, shortened: as §1
Aspergillus fumigatus [10] = experiment: Antifungal activity against Aspergillus fumigatus JLC 30883 by broth microdilution method; assay type: functional; procedure, shortened: as §2
Aspergillus flavus [11] = experiment: Antifungal activity against Aspergillus flavus JLC 30784 by broth microdilution method; assay type: functional; procedure, shortened: as §2
[12] = Half life in rat at 10 mg/kg, iv administered as single dose; assay type: ADME, organism-based; set-up: dose 10 mg/kg, route intravenous; details: in vivo; procedure, shortened: as §1
[13] = Cmax in rat at 10 mg/kg, po administered as single dose; assay type: ADME, organism-based; set-up: dose 10 mg/kg, route oral; details: in vivo; procedure, shortened: as §1
Pichia kudriavzevii [14] = experiment: Antifungal activity against Candida krusei JLC 30366 by broth microdilution method; assay type: functional; procedure, shortened: as §2
[15] = Half life in rat at 10 mg/kg, po administered as single dose; assay type: ADME, organism-based; set-up: dose 10 mg/kg, route oral; details: in vivo; procedure, shortened: as §1
Candida parapsilosis [16] = experiment: Antifungal activity against Candida parapsilosis JLC 30365 by broth microdilution method; assay type: functional; details: Lodderomyces parapsilosis; procedure, shortened: as §2
Candida albicans [17] = experiment: Antifungal activity against Candida albicans JLC 31374 by broth microdilution method; assay type: functional; procedure, shortened: as §2
Pichia kudriavzevii [18] = experiment: Antifungal activity against Candida krusei JLC 30386 by broth microdilution method; assay type: functional; procedure, shortened: as §2
Aspergillus flavus [19] = experiment: Antifungal activity against Aspergillus flavus JLC 40437 by broth microdilution method; assay type: functional; procedure, shortened: as §2
Aspergillus fumigatus [20] = experiment: Antifungal activity against Aspergillus fumigatus JLC 30506 by broth microdilution method; assay type: functional; procedure, shortened: as §2
[21] = Solubility of the compound in water at pH 7.4; assay type: physicochemical; details: buffer, BLD = below limit of detection
[22] = Clearance in rat at 10 mg/kg, iv administered as single dose; assay type: ADME, organism-based; set-up: dose 10 mg/kg, route intravenous; details: in vivo; procedure, shortened: as §1
[23] = AUC (0 to t) in rat at 5 mg/kg, iv administered as single dose; assay type: ADME, organism-based; set-up: dose 5 mg/kg, route intravenous; details: plasma; procedure, shortened: as §1
[24] = Half life in rat at 5 mg/kg, iv administered as single dose; assay type: ADME, organism-based; set-up: dose 5 mg/kg, route intravenous; details: in vivo; procedure, shortened: as §1
[25] = Clearance in rat at 5 mg/kg, iv administered as single dose; assay type: ADME, organism-based; set-up: dose 5 mg/kg, route intravenous; details: in vivo; procedure, shortened: as §1
[26] = AUC (0 to t) in rat at 2.5 mg/kg, iv administered as single dose; assay type: ADME, organism-based; set-up: dose 2.5 mg/kg, route intravenous; details: plasma
Procedure, shortened: (§3)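 Rats received a single iv dose. Drug levels were measured in plasma. Parameters came from the plasma concentration–time data: AUC over 0–t in ng h/mL, clearance (CL) in L/h/kg, and half-life in h.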

[27] = Clearance in rat at 2.5 mg/kg, iv administered as single dose; assay type: ADME, organism-based; set-up: dose 2.5 mg/kg, route intravenous; details: in vivo; procedure, shortened: as §3
Salmonella typhimurium = experiment: Mutagenic activity in Salmonella Typhimurium assessed as number of revertants colonies after 48 hrs by Ames test; assay type: toxicity, organism-based; details: salmonella enterica subsp. enterica serovar typhimurium
Procedure, shortened: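 Plate incorporation protocol without S9 mix. About 10^9 bacterial cells in culture medium were mixed with test compound in DMSO and poured onto hardened agar, in triplicate plates. Plates were incubated at 37 °C for 48 h, then revertant colonies were counted and reported as mean ± standard deviation.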

[28] = Half life in rat at 2.5 mg/kg, iv administered as single dose; assay type: ADME, organism-based; set-up: dose 2.5 mg/kg, route intravenous; details: in vivo; procedure, shortened: as §3
[29] = Acute toxicity in po dosed ICR mouse assessed as mortality after 10 days; assay type: organism-based; details: in vivo
Procedure, shortened: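 Single oral dose on day 0 at 100, 144, 207, 299, 430 or 619 mg/kg. Animals were watched continuously for 10 days, recording deaths and signs of toxicity. LD50 was calculated by a modified Kaber method.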

| Compound | bioavailability [1] | solubility [2] | AUC(0-t) [3] | MIC (Candida parapsilosis [4]) | MIC (Cryptococcus neoformans [5]) | MIC (Cryptococcus neoformans [6]) | Tmax [7] | MIC (Candida albicans [8]) | MIC (Aspergillus fumigatus [10]) | MIC (Aspergillus flavus [11]) | Cmax [13] | MIC (Pichia kudriavzevii [14]) | half-life [15] | MIC (Candida parapsilosis [16]) | MIC (Candida albicans [17]) | MIC (Pichia kudriavzevii [18]) | MIC (Aspergillus flavus [19]) | MIC (Aspergillus fumigatus [20]) | also measured |
| --- | --- | --- | --- | --- | --- | --- | --- | --- | --- | --- | --- | --- | --- | --- | --- | --- | --- | --- | --- |
| CC(C)n1ncn(-c2ccc(N3CCN(c4ccc(OC[C@H]5CO[C@](Cn6cncn6)(c6ccc(F)cc6F)O5)cc4)CC3)nc2)c1=O | 35% | 1.68 mg/mL (≈ 2550 µM) | 2.71 µg·h/mL | 0.125 mg/L (≈ 0.189 µM) | 0.25 mg/L (≈ 0.379 µM) | 0.25 mg/L (≈ 0.379 µM) | 1.88 h | 0.0075 mg/L (≈ 0.0114 µM) | 0.25 mg/L (≈ 0.379 µM) | 0.125 mg/L (≈ 0.189 µM) | 0.712 µg/mL | 0.0625 mg/L (≈ 0.0947 µM) | 1.26 h | 0.125 mg/L (≈ 0.189 µM) | 0.0075 mg/L (≈ 0.0114 µM) | 0.0625 mg/L (≈ 0.0947 µM) | 0.125 mg/L (≈ 0.189 µM) | 0.25 mg/L (≈ 0.379 µM) | AUC(0-t) [9]: 7.73 µg·h/mL; half-life [12]: 4.18 h; solubility [21]: BLD; clearance [22]: 1.27 L/h/kg |
| CC(C)Cn1ncn(-c2ccc(N3CCN(c4ccc(OC[C@H]5CO[C@](Cn6cncn6)(c6ccc(F)cc6F)O5)cc4)CC3)nc2)c1=O | 21.7% | 2.33 mg/mL (≈ 3460 µM) | 1.61 µg·h/mL | 0.125 mg/L (≈ 0.186 µM) | 0.5 mg/L (≈ 0.742 µM) | 0.5 mg/L (≈ 0.742 µM) | 2 h | 0.03 mg/L (≈ 0.0445 µM) | 0.25 mg/L (≈ 0.371 µM) | 0.0625 mg/L (≈ 0.0928 µM) | 0.392 µg/mL | 0.0625 mg/L (≈ 0.0928 µM) | 2.18 h | 0.125 mg/L (≈ 0.186 µM) | 0.03 mg/L (≈ 0.0445 µM) | 0.0625 mg/L (≈ 0.0928 µM) | 0.0625 mg/L (≈ 0.0928 µM) | 0.25 mg/L (≈ 0.371 µM) | AUC(0-t) [23]: 3.71 µg·h/mL; half-life [24]: 1.43 h; clearance [25]: 1.41 L/h/kg |
| CC(C)(CO)Cn1ncn(-c2ccc(N3CCN(c4ccc(OC[C@H]5CO[C@](Cn6cncn6)(c6ccc(F)cc6F)O5)cc4)CC3)cn2)c1=O | 42.2% | 0.19 mg/mL (≈ 270 µM) | 1.9 µg·h/mL | < 0.0156 mg/L | < 0.0156 mg/L | < 0.0156 mg/L | 3 h | 0.0156 mg/L (≈ 0.0222 µM) | 0.03 mg/L (≈ 0.0426 µM) | < 0.0156 mg/L | 0.297 µg/mL | < 0.0156 mg/L | 3.41 h | < 0.0156 mg/L | 0.0156 mg/L (≈ 0.0222 µM) | < 0.0156 mg/L | < 0.0156 mg/L | 0.03 mg/L (≈ 0.0426 µM) | AUC(0-t) [26]: 1.12 µg·h/mL; clearance [27]: 2.2 L/h/kg; Activity (Salmonella typhimurium): Non-toxic; half-life [28]: 2.3 h; LD50 at 240 h [29]: 278 mg/kg |
